Experimental data taken from ChEMBL document CHEMBL4261499, “Chiral disubstituted piperidinyl ureas: a class of dual diacylglycerol lipase-α and ABHD6 inhibitors” (Medchemcomm, 2017).
The source made the active and inactive calls. The calls are words filed in the database; no cut-off is given here.

Experiments:
[1] = biological target: T1, Diacylglycerol lipase-alpha (Homo sapiens, UniProt Q9Y4D2); experiment: Inhibition of recombinant human DAGLalpha expressed in HEK293 cells using PNP-butyrate as substrate pretreated for 20 to 30 mins followed by substrate addition measured every 60 secs for 20 mins by colorimetric method; type: cell-based
T1 sequence (Q9Y4D2 whole entry): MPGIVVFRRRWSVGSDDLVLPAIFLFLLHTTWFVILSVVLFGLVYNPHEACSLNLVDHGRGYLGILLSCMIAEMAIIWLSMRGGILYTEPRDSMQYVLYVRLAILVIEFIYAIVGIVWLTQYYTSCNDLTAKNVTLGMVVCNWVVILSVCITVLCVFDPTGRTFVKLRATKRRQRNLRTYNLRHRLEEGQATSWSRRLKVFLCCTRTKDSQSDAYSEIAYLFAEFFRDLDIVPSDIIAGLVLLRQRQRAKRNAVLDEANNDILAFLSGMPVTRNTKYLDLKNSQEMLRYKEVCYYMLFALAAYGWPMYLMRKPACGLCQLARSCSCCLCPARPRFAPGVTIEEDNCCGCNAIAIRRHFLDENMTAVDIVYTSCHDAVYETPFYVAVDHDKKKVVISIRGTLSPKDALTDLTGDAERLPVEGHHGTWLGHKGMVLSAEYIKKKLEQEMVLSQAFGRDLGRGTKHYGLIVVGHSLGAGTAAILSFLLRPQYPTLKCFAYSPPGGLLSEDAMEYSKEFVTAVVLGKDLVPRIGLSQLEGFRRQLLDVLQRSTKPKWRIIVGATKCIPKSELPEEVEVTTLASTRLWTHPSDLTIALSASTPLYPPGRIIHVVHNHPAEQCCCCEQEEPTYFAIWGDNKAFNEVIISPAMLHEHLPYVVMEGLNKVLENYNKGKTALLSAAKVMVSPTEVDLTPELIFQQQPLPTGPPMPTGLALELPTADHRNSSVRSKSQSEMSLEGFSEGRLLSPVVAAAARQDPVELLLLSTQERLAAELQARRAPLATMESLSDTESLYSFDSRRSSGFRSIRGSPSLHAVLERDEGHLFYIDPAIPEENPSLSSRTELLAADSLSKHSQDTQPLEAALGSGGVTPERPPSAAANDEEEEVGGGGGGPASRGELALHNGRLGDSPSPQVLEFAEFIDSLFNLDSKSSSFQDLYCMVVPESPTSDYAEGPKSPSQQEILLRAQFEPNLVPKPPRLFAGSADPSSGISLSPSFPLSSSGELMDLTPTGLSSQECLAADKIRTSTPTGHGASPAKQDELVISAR
Summary of the method: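 Membrane fraction from HEK293T cells transiently transfected with human DAGLα (PEI transfection, harvested at 72 h). Membranes used at 0.05 μg μL-1 final protein in 50 mM HEPES pH 7.2. Colorimetric readout of para-nitrophenylbutyrate hydrolysis. pIC50 ± SEM.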

[2] = biological target: T2, Epoxide hydrolase 4 (Mus musculus) (UniProt Q6IE26); experiment: Inhibition of MB064 labelling of ABHD7 in mouse brain homogenates at 10 uM pretreated for 30 mins followed by MB064 addition and measured after 20 mins by activity based protein profiling assay; type: tissue-based
T2 sequence (whole entry): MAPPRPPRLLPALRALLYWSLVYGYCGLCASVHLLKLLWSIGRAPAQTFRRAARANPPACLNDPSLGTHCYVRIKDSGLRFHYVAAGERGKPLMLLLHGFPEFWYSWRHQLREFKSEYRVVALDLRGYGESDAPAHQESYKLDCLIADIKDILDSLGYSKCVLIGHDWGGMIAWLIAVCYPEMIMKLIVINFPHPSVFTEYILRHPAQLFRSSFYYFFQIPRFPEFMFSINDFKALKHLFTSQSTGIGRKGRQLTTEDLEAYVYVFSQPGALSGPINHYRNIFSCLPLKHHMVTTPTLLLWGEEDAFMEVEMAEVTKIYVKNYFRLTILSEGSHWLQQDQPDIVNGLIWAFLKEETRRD
Summary of the method: (§1)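 Mouse brain membrane proteome preincubated 30 min with inhibitor (10 μM), then labelled with MB064 probe (0.25 μM, 20 min). Readout by gel-based competitive ABPP. Band intensities corrected for protein loading per lane from Coomassie staining. Means ± SEM, n = 3.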

[3] = biological target: 1-acylglycerol-3-phosphate O-acyltransferase ABHD5 (Mus musculus) (UniProt Q9DBL9); experiment: Inhibition of MB064 labelling of ABHD5 in mouse brain homogenates at 10 uM pretreated for 30 mins followed by MB064 addition and measured after 20 mins by activity based protein profiling assay; type: tissue-based; summary of the method: as §1
Sequence of 1-acylglycerol-3-phosphate O-acyltransferase ABHD5 (Mus musculus) (Q9DBL9 whole entry, looked up): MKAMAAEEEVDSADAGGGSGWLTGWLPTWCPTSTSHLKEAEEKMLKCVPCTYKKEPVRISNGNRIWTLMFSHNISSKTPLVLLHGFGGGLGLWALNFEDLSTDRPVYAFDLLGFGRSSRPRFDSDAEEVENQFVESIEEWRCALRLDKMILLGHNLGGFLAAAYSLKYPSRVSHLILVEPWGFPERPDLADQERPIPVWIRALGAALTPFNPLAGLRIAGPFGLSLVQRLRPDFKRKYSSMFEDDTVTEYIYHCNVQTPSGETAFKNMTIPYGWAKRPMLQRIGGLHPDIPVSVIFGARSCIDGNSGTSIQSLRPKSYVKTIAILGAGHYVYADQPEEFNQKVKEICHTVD

Mus musculus [4] = organism: Mus musculus; experiment: Inhibition of MB064 labelling of ABHD16A in mouse brain homogenates at 10 uM pretreated for 30 mins followed by MB064 addition and measured after 20 mins by activity based protein profiling assay; type: tissue-based; summary of the method: as §1
Mus musculus [5] = organism: Mus musculus; experiment: Inhibition of FP-TAMRA labelling of KIAA1363 in mouse brain homogenates at 10 uM pretreated for 30 mins followed by FP-TAMRA addition and measured after 20 mins by activity based protein profiling assay; type: tissue-based
Summary of the method: (§2)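 Mouse brain membrane proteome (2 mg mL-1) preincubated 30 min at r.t. with inhibitor (10 μM) or DMSO vehicle, then labelled with TAMRA-FP, 500 nM final, 20 min at r.t. Reaction quenched with Laemmli sample buffer. Readout by gel-based competitive ABPP with Coomassie staining as loading control.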

Mus musculus [6] = organism: Mus musculus; experiment: Inhibition of FP-TAMRA labelling of FAAH in mouse brain homogenates at 10 uM pretreated for 30 mins followed by FP-TAMRA addition and measured after 20 mins by activity based protein profiling assay; type: tissue-based; summary of the method: as §2
[7] = biological target: T3, Monoglyceride lipase (Mus musculus) (UniProt O35678); experiment: Inhibition of FP-TAMRA labelling of MAGL in mouse brain homogenates at 10 uM pretreated for 30 mins followed by FP-TAMRA addition and measured after 20 mins by activity based protein profiling assay; type: tissue-based; summary of the method: as §2
T3 sequence (whole entry): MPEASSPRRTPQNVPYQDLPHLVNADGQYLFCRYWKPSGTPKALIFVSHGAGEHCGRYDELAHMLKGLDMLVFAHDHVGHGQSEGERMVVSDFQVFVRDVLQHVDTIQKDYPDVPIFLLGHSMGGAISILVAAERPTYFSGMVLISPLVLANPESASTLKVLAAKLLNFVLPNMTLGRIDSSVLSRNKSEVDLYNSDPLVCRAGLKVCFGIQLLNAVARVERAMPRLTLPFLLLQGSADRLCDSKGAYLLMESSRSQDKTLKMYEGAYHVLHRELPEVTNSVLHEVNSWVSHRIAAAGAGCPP

Row | SMILES | IC50 [1] | inhibition [2] | inhibition [3] | inhibition (Mus musculus [4]) | inhibition (Mus musculus [5]) | inhibition (Mus musculus [6]) | inhibition [7]
1 | O=C(N1CCC=C[C@@H]1COCc1ccccc1)n1cc(-c2ccc(Br)cc2)nn1 | 15.8 nM |  |  |  |  |  | 
2 | O=C(N1CCC=C[C@@H]1COCc1ccccc1)n1cc(-c2ccc(Oc3ccccc3)cc2)nn1 | 25.1 nM |  |  |  |  |  | 
3 | O=C(N1CCC=C[C@@H]1COCc1ccccc1)n1cc(-c2ccc([N+](=O)[O-])cc2)nn1 | 15.8 nM | Active | Active | Active | Active | Active | Active
4 | O=C(N1CCCC[C@@H]1COCc1ccccc1)n1cc(-c2ccc(-c3ccccc3)cc2)nn1 | 79.4 nM |  |  |  |  |  | 
5 | O=C(N1C[C@@H](O)C=C[C@@H]1COCc1ccccc1)n1cc(-c2ccc(-c3ccccc3)cc2)nn1 | 31.6 nM | Active | Active | Active | Active | Active | Active
6 | O=C(N1CCC=C[C@@H]1COCc1ccccc1)n1cc(-c2ccccc2)nn1 | 158 nM | Active | Active | Active | Active | Active | Active
7 | O=C(N1CCC=C[C@@H]1COCc1ccccc1)n1cc(-c2ccc(-c3ccccc3)cc2)nn1 | 25.1 nM |  |  |  |  |  | 
